# Data reported in ChEMBL document CHEMBL4190404, “Synthesis and characterization of amino acid substituted sunitinib analogues for the treatment of AML” (Bioorg Med Chem Lett, 2018).
# Legend:
# [1] = Aqueous solubility in pH 5.5 phosphate buffer at 120 uM after 24 hrs by HPLC method; type: physicochemical; settings: phosphate buffer, pH 5.5
# [2] = system: Receptor-type tyrosine-protein kinase FLT3 (Homo sapiens), P36888 [UNDEFINED MUTATION]; experiment: Inhibition of FLT3 ITD mutant (unknown origin) using TAMRA-Src- tide as substrate at 12.5 uM after 1 hr by fluorescence polarization assay relative to control
# In short: (§1)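 FLT3-ITD kinase inhibition by fluorescence polarization IMAP assay; each compound tested at 12.5 and 1.25 μM; percent inhibition, average of two parallel measurements.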
# [3] = Lipophilicity, chromatographic hydrophobicity index of the compound at pH 7.4 by HPLC method; type: physicochemical; settings: buffer
# In short: (§2)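 RP-HPLC with buffer/acetonitrile gradient elution; CHI profile at starting pH 10.5, 7.4, 5.5 and 1.2; values given as average of the compound group.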
# [4] = system: Receptor-type tyrosine-protein kinase FLT3 (Homo sapiens), P36888 [UNDEFINED MUTATION]; experiment: Inhibition of FLT3 ITD mutant (unknown origin) using TAMRA-Src- tide as substrate at 1.25 uM after 1 hr by fluorescence polarization assay relative to control; in short: as §1
# [5] = Lipophilicity, chromatographic hydrophobicity index of the compound at pH 1.2 by HPLC method; type: physicochemical; settings: buffer; in short: as §2
# [6] = Lipophilicity, chromatographic hydrophobicity index of the compound at pH 5.5 by HPLC method; type: physicochemical; settings: buffer; in short: as §2
# [7] = Aqueous solubility in pH 7.4 phosphate buffer at 120 uM after 24 hrs by HPLC method; type: physicochemical
# MV4-11 = experiment: Antiproliferative activity against human MV4-11 cells after 72 hrs by Celltiter-Glo luminescent cell viability assay; type: functional, cell-based; settings: MV4-11, 72 h
# In short: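 MV4-11 leukaemia cells, 72 h proliferation assay, luminescence read-out; IC50 determined from concentration–response.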
# [8] = Dissociation constant, pKa of the compound at 25 to 50 uM by UV spectroscopy; type: physicochemical
# In short: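 Carboxyl pKa by automated UV/pH titration with MeOH as co-solvent.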
# [9] = n-Octanol-buffer distribution coefficient, log D of the compound at pH 5.5 after 1 hr by shake flask method; type: physicochemical
# [10] = Apparent partition coefficient, log P of the compound in n-octanol/aqueous mixture at pH 7.4 after 1 hr by shake flask method; type: physicochemical
# [11] = n-Octanol-buffer distribution coefficient, log D of the compound at pH 7.4 after 1 hr by shake flask method; type: physicochemical
# [12] = buffer, pH 10.5
# Chain of Receptor-type tyrosine-protein kinase FLT3 (Homo sapiens), P36888 [UNDEFINED MUTATION] (P36888 whole entry, looked up, change not shown): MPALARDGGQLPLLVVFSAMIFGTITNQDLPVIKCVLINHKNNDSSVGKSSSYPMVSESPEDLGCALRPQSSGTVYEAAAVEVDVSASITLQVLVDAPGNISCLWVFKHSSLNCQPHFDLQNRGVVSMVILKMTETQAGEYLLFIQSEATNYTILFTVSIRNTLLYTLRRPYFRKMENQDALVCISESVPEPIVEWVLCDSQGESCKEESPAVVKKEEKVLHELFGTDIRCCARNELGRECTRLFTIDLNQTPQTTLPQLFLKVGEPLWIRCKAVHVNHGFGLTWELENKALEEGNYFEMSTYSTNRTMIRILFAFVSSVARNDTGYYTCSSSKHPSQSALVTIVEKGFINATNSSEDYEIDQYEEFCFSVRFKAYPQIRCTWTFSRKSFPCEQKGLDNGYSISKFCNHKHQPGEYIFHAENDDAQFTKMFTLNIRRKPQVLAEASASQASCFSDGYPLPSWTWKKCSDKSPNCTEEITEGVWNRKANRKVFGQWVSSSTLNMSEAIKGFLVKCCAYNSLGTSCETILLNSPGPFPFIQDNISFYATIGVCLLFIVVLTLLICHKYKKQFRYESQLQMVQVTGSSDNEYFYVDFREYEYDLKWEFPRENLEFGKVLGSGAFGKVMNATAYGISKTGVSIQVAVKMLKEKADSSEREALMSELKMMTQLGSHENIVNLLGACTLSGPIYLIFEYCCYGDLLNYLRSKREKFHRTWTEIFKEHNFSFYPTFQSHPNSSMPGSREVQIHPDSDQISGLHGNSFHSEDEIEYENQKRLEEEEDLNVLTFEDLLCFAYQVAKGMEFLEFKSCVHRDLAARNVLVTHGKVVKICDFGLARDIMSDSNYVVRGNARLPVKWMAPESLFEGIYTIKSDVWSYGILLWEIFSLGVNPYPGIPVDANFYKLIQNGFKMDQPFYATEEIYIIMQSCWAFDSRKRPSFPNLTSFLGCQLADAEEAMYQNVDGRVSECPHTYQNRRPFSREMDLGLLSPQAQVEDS
"solubility at 24 h, 120 µM [1] [µM]",inhibition [2] [%],CHI [3],inhibition [4] [%],CHI [5],CHI [6],"solubility at 24 h, 120 µM [7] [µM]",IC50 (MV4-11) [µM],pKa at up to 50 µM [8],logD at 1 h [9],logD at 1 h [10],logD at 1 h [11],CHI [12],Compound
≥ 120,94.8,57,92.3,51,55,≥ 120,< 0.01,,,,,,CCN(CC)CCNC(=O)c1c(C)[nH]c(/C=C2\C(=O)Nc3ccc(F)cc32)c1C [SUNITINIB]
,> 100,,74.2,,,,,3.01,1.58,4.07,-0.32,,COC(=O)CC[C@H](NC(=O)c1c(C)[nH]c(/C=C2\C(=O)Nc3ccc(C(=O)N[C@H](Cc4ccccc4)C(=O)O)cc32)c1C)C(=O)OC
60,> 100,50,98.7,68,50,≥ 120,,,,,,47,COC(=O)CC[C@H](NC(=O)c1c(C)[nH]c(/C=C2\C(=O)Nc3ccc(C(=O)N[C@@H](Cc4ccccc4)C(=O)O)cc32)c1C)C(=O)OC
30,> 100,49,58.7,67,50,100,,3.04,1.16,3.62,-0.74,46,COC(=O)CC[C@H](NC(=O)c1ccc2c(c1)/C(=C/c1[nH]c(C)c(C(=O)N[C@@H](Cc3ccccc3)C(=O)O)c1C)C(=O)N2)C(=O)OC
< 5,80.5,65,41.9,65,65,< 5,,,,,,65,COC(=O)CC[C@H](NC(=O)c1ccc2c(c1)/C(=C/c1[nH]c(C)c(C(=O)N[C@@H](CCC(=O)OC)C(=O)OC)c1C)C(=O)N2)C(=O)OC
< 5,28.8,42,58.7,59,54,100,,,,,,34,COC(=O)CC[C@H](NC(=O)c1ccc2c(c1)/C(=C/c1[nH]c(C)c(C(=O)O)c1C)C(=O)N2)C(=O)OC
< 1,74.2,98,25,99,98,< 1,10.6,,,,,100,CCOC(=O)c1c(C)[nH]c(/C=C2\C(=O)Nc3ccc(C(=O)N[C@@H](Cc4ccccc4)C(=O)OC)cc32)c1C
30,> 100,59,58.6,80,60,70,24.3,,,,,57,COC(=O)[C@H](Cc1ccccc1)NC(=O)c1ccc2c(c1)/C(=C/c1[nH]c(C)c(C(=O)N[C@@H](Cc3ccccc3)C(=O)O)c1C)C(=O)N2
< 5,92.2,73,87,73,73,< 5,0.08,,,,,73,COC(=O)CC[C@H](NC(=O)c1c(C)[nH]c(/C=C2\C(=O)Nc3ccc(C(=O)OC)cc32)c1C)C(=O)OC
< 1,79.4,79,19.9,79,79,< 1,17.7,,,,,79,COC(=O)CC[C@H](NC(=O)c1ccc2c(c1)/C(=C/c1[nH]c(C)c(C(=O)N[C@@H](Cc3ccccc3)C(=O)OC)c1C)C(=O)N2)C(=O)OC
< 5,> 100,32,97.4,63,41,≥ 120,,,,,,24,Cc1[nH]c(/C=C2\C(=O)Nc3ccc(C(=O)N[C@@H](Cc4ccccc4)C(=O)O)cc32)c(C)c1C(=O)O
,75.4,,62.5,,,,,,3.36,3.36,3.36,,COC(=O)CC[C@@H](NC(=O)c1ccc2c(c1)/C(=C/c1[nH]c(C)c(C(=O)N[C@H](CCC(=O)OC)C(=O)OC)c1C)C(=O)N2)C(=O)OC
110,> 100,29,100,61,35,≥ 120,,,,,,24,Cc1[nH]c(/C=C2\C(=O)Nc3ccc(C(=O)O)cc32)c(C)c1C(=O)N[C@@H](Cc1ccccc1)C(=O)O
< 1,79.3,88,45.7,89,89,< 5,0.5,,,,,89,COC(=O)c1ccc2c(c1)/C(=C/c1[nH]c(C)c(C(=O)N[C@@H](Cc3ccccc3)C(=O)OC)c1C)C(=O)N2
< 1,76.7,84,30.2,84,84,< 1,,,,,,84,CCOC(=O)c1c(C)[nH]c(/C=C2\C(=O)Nc3ccc(C(=O)N[C@@H](CCC(=O)OC)C(=O)OC)cc32)c1C
20,> 100,60,94.8,81,60,50,,,,,,58,COC(=O)[C@H](Cc1ccccc1)NC(=O)c1c(C)[nH]c(/C=C2\C(=O)Nc3ccc(C(=O)N[C@@H](Cc4ccccc4)C(=O)O)cc32)c1C
< 1,92.3,90,28.9,92,91,< 1,10.9,,,,,91,COC(=O)[C@H](Cc1ccccc1)NC(=O)c1ccc2c(c1)/C(=C/c1[nH]c(C)c(C(=O)N[C@@H](Cc3ccccc3)C(=O)OC)c1C)C(=O)N2
110,> 100,39,98.7,70,40,≥ 120,,,,,,36,Cc1[nH]c(/C=C2\C(=O)Nc3ccc(C(=O)N[C@@H](Cc4ccccc4)C(=O)O)cc32)c(C)c1C(=O)N[C@@H](Cc1ccccc1)C(=O)O
,12.1,,80.6,,,,,5.47,,,,,COC(=O)CC[C@@H](NC(=O)c1ccc2c(c1)/C(=C/c1[nH]c(C)c(C(=O)O)c1C)C(=O)N2)C(=O)OC
< 5,> 100,60,90.9,86,61,20,,,,,,58,CCOC(=O)c1c(C)[nH]c(/C=C2\C(=O)Nc3ccc(C(=O)N[C@@H](Cc4ccccc4)C(=O)O)cc32)c1C
< 1,91,78,57.3,78,79,< 1,11.9,,,,,77,COC(=O)CC[C@H](NC(=O)c1c(C)[nH]c(/C=C2\C(=O)Nc3ccc(C(=O)N[C@@H](Cc4ccccc4)C(=O)OC)cc32)c1C)C(=O)OC
30,> 100,38,97.4,58,45,≥ 120,,,,,,35,COC(=O)CC[C@H](NC(=O)c1c(C)[nH]c(/C=C2\C(=O)Nc3ccc(C(=O)O)cc32)c1C)C(=O)OC
,> 100,,74.2,,,,13,3,3.18,5.68,1.28,,COC(=O)[C@@H](Cc1ccccc1)NC(=O)c1ccc2c(c1)/C(=C/c1[nH]c(C)c(C(=O)N[C@@H](Cc3ccccc3)C(=O)O)c1C)C(=O)N2
,> 100,,74.2,,,,,3,0.62,5.62,-3.18,,Cc1[nH]c(/C=C2\C(=O)Nc3ccc(C(=O)N[C@H](Cc4ccccc4)C(=O)O)cc32)c(C)c1C(=O)N[C@@H](Cc1ccccc1)C(=O)O
< 1,71.6,56,69,73,68,20,3.7,,,,,47,COC(=O)[C@H](Cc1ccccc1)NC(=O)c1ccc2c(c1)/C(=C/c1[nH]c(C)c(C(=O)O)c1C)C(=O)N2
